Reference: ChEMBL document CHEMBL1138837, “Structure-activity study on the Phe side chain arrangement of endomorphins using conformationally constrained analogues” (J Med Chem, 2004)
Residues, ends and D or L forms follow the SMILES beside them.

Tests used:
[1] = target: T1, Mu-type opioid receptor (Rattus norvegicus, UniProt P33535); assay: Displacement of [3H]endomorphin-2 from Opioid receptor mu 1 of rat brain membranes; assay type: cell membranes, Membrane
[2] = target: T1, Mu-type opioid receptor; assay: Displacement of [3H]DAMGO from Opioid receptor mu 1 of rat brain membranes; assay type: cell membranes, Membrane
[3] = target: Mu-type opioid receptor (Cavia porcellus, UniProt P97266); assay: Inhibition of Opioid receptor mu 1 of guinea pig ileum; assay type: tissue-based
Chain of Mu-type opioid receptor (Cavia porcellus, UniProt P97266) (P97266 whole entry): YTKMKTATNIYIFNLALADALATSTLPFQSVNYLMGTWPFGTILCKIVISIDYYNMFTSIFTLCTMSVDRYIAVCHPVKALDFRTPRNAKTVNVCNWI
Method in brief: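 Guinea pig ileum in Krebs solution at 37 °C, initial tension 0.8 g, equilibrated 60 min under electrical stimulation. Electrically evoked contractions were inhibited, using noncumulative dose–response curves, with IC50 from sigmoidal curve fitting.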

[4] = species: Rattus norvegicus; assay: In vitro percent maximal stimulation of [35S]GTP-gamma-S, binding by the compound in rat brain membranes; assay type: functional; settings: Membrane
Method in brief: (§1)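 Rat brain membranes (about 10 µg protein) with 0.05 nM [35S]GTPγS, 100 µM GDP and compound at 10^-9–10^-5 M, in Tris-EGTA buffer (1 mM EGTA, 3 mM MgCl2, NaCl, pH 7.4), at 30 °C for 60 min. Basal binding was measured without compound; nonspecific binding with 100 µM GTPγS. GF/B filtration was used, with three experiments in triplicate. Stimulation is expressed as percent of specific binding.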

[5] = target: Delta-type opioid receptor (Rattus norvegicus, UniProt P33533); assay: Displacement of [3H]Ile5,6-deltorphin II from opioid receptor delta 1 of rat brain membranes; assay type: cell membranes, Membrane
Chain of Delta-type opioid receptor (P33533 whole entry): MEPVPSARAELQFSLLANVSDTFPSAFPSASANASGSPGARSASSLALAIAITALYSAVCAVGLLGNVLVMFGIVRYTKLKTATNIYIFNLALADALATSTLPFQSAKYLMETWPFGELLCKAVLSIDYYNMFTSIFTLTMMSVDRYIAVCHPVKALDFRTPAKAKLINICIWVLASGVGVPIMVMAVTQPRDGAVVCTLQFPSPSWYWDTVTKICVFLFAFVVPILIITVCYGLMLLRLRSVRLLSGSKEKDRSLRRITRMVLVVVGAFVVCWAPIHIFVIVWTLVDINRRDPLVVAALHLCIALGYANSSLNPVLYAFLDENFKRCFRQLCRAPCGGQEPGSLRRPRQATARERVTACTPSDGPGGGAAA

[6] = target: Mu-type opioid receptor (Mus musculus, UniProt P42866); assay: Inhibition of Mu opioid receptor of mouse vas deferens
Chain of Mu-type opioid receptor (Mus musculus, UniProt P42866) (P42866 whole entry): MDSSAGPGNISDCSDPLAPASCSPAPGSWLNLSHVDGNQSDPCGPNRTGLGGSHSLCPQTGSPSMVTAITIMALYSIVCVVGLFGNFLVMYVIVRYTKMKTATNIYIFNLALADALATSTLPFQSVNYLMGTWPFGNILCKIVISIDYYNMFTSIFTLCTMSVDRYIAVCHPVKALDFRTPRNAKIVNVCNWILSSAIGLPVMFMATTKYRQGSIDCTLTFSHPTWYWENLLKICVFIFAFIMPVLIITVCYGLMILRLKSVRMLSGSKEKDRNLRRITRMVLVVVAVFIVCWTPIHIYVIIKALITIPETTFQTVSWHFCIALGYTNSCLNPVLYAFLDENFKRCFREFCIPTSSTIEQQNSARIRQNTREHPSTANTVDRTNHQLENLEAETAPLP
Method in brief: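 Mouse vas deferens in Mg-free Krebs at 31 °C, 0.1 g initial tension, equilibrated 30 min under electrical stimulation. Inhibition of evoked contractions was measured with noncumulative dose–response curves, and IC50 was obtained by sigmoidal fitting.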

[7] = species: Rattus norvegicus; assay: In vitro effective dose against [35S]GTP-gamma-S, binding to rat brain membranes; assay type: functional; settings: Membrane; method in brief: as §1
[8] = target: T1, Mu-type opioid receptor; assay: In vitro binding affinity towards Opioid receptor mu 1 in rat brain membranes; assay type: cell membranes
Method in brief: (§2)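 Wistar rat brain membranes without cerebellum (300–500 µg protein) in 50 mM Tris-HCl, pH 7.4, for competition binding. Incubation was stopped by vacuum filtration on GF/C filters, with two ice-cold buffer washes, then scintillation counting. Nonspecific binding was defined with 10 µM naloxone. Each assay was run in duplicate and repeated at least three times, with nonlinear least-squares fitting.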

[9] = target: T1, Mu-type opioid receptor; assay: Affinity for Opioid receptor mu 1 in rat brain membranes; assay type: cell membranes; method in brief: as §2
[10] = Half-life in rat brain homogenate; assay type: ADME
Method in brief: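 Peptide from a 1 mM stock in 50 mM Tris-HCl, pH 7.4, was incubated at 37 °C with rat brain homogenate (5.4 mg/mL protein). Timed aliquots were acidified with 0.1 M HCl, centrifuged, and analysed by RP-HPLC with UV detection at 216 nm. The rate constant came from ln(A/A0) versus time (at least five points). Half-life assumed pseudo-first-order kinetics, from 3–5 measurements.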

T1 sequence (P33535 whole entry): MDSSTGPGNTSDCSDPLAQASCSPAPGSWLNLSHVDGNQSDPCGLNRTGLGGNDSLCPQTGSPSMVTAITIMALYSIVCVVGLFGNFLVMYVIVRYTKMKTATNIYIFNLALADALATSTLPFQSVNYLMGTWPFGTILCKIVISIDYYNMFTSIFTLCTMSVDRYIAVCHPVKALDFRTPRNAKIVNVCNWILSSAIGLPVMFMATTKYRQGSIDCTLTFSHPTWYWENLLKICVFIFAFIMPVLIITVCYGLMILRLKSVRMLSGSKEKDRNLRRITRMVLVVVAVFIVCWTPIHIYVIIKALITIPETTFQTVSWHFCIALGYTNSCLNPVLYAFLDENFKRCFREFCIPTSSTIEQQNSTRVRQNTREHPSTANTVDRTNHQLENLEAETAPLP

Molecule `C[C@H](c1ccccc1)[C@@H](NC(=O)[C@H](Cc1ccccc1)NC(=O)[C@@H]1CCCN1C(=O)[C@@H](N)Cc1ccc(O)cc1)C(N)=O` has a Ki [1] of 0.127 µM, a Ki [2] of 0.25 µM and an IC50 [3] of 0.816 µM. For the same molecule, the Max stimulation [4] was 108%, the Ki [5] was 5.18 µM and the IC50 [6] was greater than 10 µM. The ED50 [7] was 0.104 µM.
In the case of `C[C@H](c1ccccc1)[C@@H](NC(=O)[C@@H]1CCCN1C(=O)[C@@H](N)Cc1ccc(O)cc1)C(=O)N[C@@H](Cc1ccccc1)C(N)=O`, the Max stimulation [4] is reported as 105%, the Ki [5] is reported as 6.76 µM and the ED50 [7] is reported as 0.0077 µM.
For `C[C@H](c1ccccc1)[C@H](NC(=O)[C@H](Cc1ccccc1)NC(=O)[C@@H]1CCCN1C(=O)[C@@H](N)Cc1ccc(O)cc1)C(N)=O`, the Ki [1] was 0.0234 µM, the Ki [2] was 0.0695 µM and the IC50 [3] was 0.0899 µM. The Max stimulation [4] was 132%, the Ki [5] was 4.9 µM and the IC50 [6] was 0.235 µM. It also gave an ED50 [7] of 0.455 µM.
With `N[C@@H](Cc1ccc(O)cc1)C(=O)N1CCC[C@H]1C(=O)N[C@@H](Cc1ccccc1)C(=O)O` (H-Tyr-Pro-Phe-OH) the IC50 [8] was 0.161 µM and the Ki [9] was 0.0463 µM.
Molecule `C[C@@H](c1ccccc1)[C@H](NC(=O)[C@H](Cc1ccccc1)NC(=O)[C@@H]1CCCN1C(=O)[C@@H](N)Cc1ccc(O)cc1)C(N)=O` has a Ki [1] of 0.00097 µM, a Ki [2] of 0.00167 µM and an IC50 [3] of 0.00346 µM. The half-life [10] was 16.1 min, the Max stimulation [4] was 148% and the Ki [5] was 6.36 µM. The IC50 [6] was 0.00915 µM and the ED50 [7] was 0.139 µM.
Molecule `C[C@H](c1ccccc1)[C@H](NC(=O)[C@@H]1CCCN1C(=O)[C@@H](N)Cc1ccc(O)cc1)C(=O)N[C@@H](Cc1ccccc1)C(N)=O` has a Max stimulation [4] of 146%, a Ki [5] greater than 10 µM and an ED50 [7] of 1.8 µM.
Work on `C[C@@H](c1ccccc1)[C@@H](NC(=O)[C@H](Cc1ccccc1)NC(=O)[C@@H]1CCCN1C(=O)[C@@H](N)Cc1ccc(O)cc1)C(N)=O` yielded a Ki [1] of 0.0477 µM, a Ki [2] of 0.104 µM and an IC50 [3] of 0.589 µM. The Max stimulation [4] was 115%, the Ki [5] was greater than 10 µM and the IC50 [6] was greater than 10 µM. It also gave an ED50 [7] of 0.572 µM.
In the case of `NC(=O)[C@H](Cc1ccccc1)NC(=O)[C@H](Cc1ccccc1)NC(=O)[C@@H]1CCCN1C(=O)[C@@H](N)Cc1ccc(O)cc1` [ENDOMORPHIN 2], the half-life [10] is reported as 3.8 min and the Max stimulation [4] is reported as 213%.
Molecule `C[C@@H](c1ccccc1)[C@H](NC(=O)[C@H](Cc1c[nH]c2ccccc12)NC(=O)[C@@H]1CCCN1C(=O)[C@@H](N)Cc1ccc(O)cc1)C(N)=O` has a Ki [1] of 0.00047 µM, a Ki [2] of 0.0008 µM and a half-life [10] of 10.7 min. For the same molecule, the Max stimulation [4] was 163% and the ED50 [7] was 0.114 µM.
For `NC(=O)[C@H](Cc1ccccc1)NC(=O)[C@H](Cc1c[nH]c2ccccc12)NC(=O)[C@@H]1CCCN1C(=O)[C@@H](N)Cc1ccc(O)cc1` [ENDOMORPHIN-1], the half-life [10] was 4.9 min, the Max stimulation [4] was 237% and the ED50 [7] was 0.289 µM.
Molecule `C[C@@H](c1ccccc1)[C@@H](NC(=O)[C@@H]1CCCN1C(=O)[C@@H](N)Cc1ccc(O)cc1)C(=O)N[C@@H](Cc1ccccc1)C(N)=O` has a Max stimulation [4] of 103%, a Ki [5] greater than 10 µM and an ED50 [7] of 0.053 µM.
`C[C@H](c1ccccc1)[C@@H](NC(=O)[C@H](Cc1c[nH]c2ccccc12)NC(=O)[C@@H]1CCCN1C(=O)[C@@H](N)Cc1ccc(O)cc1)C(N)=O` gave a Ki [1] of 0.0436 µM, a Ki [2] of 0.0453 µM and a Max stimulation [4] of 114%. It also gave an ED50 [7] of 1.49 µM.
For `C[C@@H](c1ccccc1)[C@@H](NC(=O)[C@H](Cc1c[nH]c2ccccc12)NC(=O)[C@@H]1CCCN1C(=O)[C@@H](N)Cc1ccc(O)cc1)C(N)=O`, the Ki [1] was 0.047 µM, the Ki [2] was 0.107 µM and the Max stimulation [4] was 124%. It also gave an ED50 [7] of 0.784 µM.
For `C[C@H](c1ccccc1)[C@H](NC(=O)[C@H](Cc1c[nH]c2ccccc12)NC(=O)[C@@H]1CCCN1C(=O)[C@@H](N)Cc1ccc(O)cc1)C(N)=O`, the Ki [1] was 0.0234 µM, the Ki [2] was 0.0263 µM and the Max stimulation [4] was 126%. The ED50 [7] was 0.209 µM.
With `C[C@@H](c1ccccc1)[C@H](NC(=O)[C@@H]1CCCN1C(=O)[C@@H](N)Cc1ccc(O)cc1)C(=O)N[C@@H](Cc1ccccc1)C(N)=O` the Max stimulation [4] was 160%, the Ki [5] was 0.179 µM and the ED50 [7] was 1.61 µM.
